Source: ChEMBL document CHEMBL1143867, “Novel three-component synthesis and antiproliferative properties of diversely functionalized pyrrolines” (2008)
Calls of active or inactive are those of the source. The rule behind the calls is not given here.

Assays:
Jurkat [1] = experiment: Growth inhibition of human Jurkat cells at 50 uM by Trypan blue dye exclusion method; assay type: functional, cell-based
HeLa = experiment: Antiproliferative activity against human HeLa cells after 48 hrs by MTT assay relative to control; assay type: functional, cell-based
Outline: (§1)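 Cells (HeLa cervical or MCF7/AZ breast adenocarcinoma) exposed to test agents 48 h; mixtures at final 100 μM, individual isomers at final 100, 50 and 5 μM. Viability read by MTT (mitochondrial dehydrogenase activity), expressed as % remaining viability vs DMSO control. Two independent experiments, each in 4 replicates; mean ± SD.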

MCF7/AZ = experiment: Antiproliferative activity against human MCF7/AZ cells after 48 hrs by MTT assay relative to control; assay type: functional, cell-based; outline: as §1
Jurkat [2] = experiment: Induction of apoptosis in human Jurkat cells after 48 hrs at 50 uM by flow cytometry relative to control; assay type: functional
Outline: (§2)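 Jurkat T-cell leukemia cells treated 48 h with test agents at 50 μM (podophyllotoxin reference at 5 μM). Flow cytometric annexin-V/propidium iodide staining scored % apoptotic cells and % live cells, each relative to DMSO control. Two independent experiments, each in 3 replicates; mean ± SD.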

Jurkat [3] = experiment: Induction of apoptosis in human Jurkat cells assessed as viable cells at 50 uM after 48 hrs by flow cytometry relative to control; assay type: functional; details: read-out: Activity; outline: as §2
Jurkat [4] = experiment: Induction of apoptosis in human Jurkat cells assessed as viable cells at 5 uM after 48 hrs by flow cytometry relative to control; assay type: functional; details: read-out: Activity
Outline: (§3)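 Jurkat human T-cell leukemia cells were exposed to compound for 48 h and then stained with annexin-V/propidium iodide for flow cytometry. Apoptotic and live cell percentages are expressed relative to a DMSO control. Values are mean ± SD from two independent experiments, each run in 3 replicates.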

Jurkat [5] = experiment: Induction of apoptosis in human Jurkat cells after 48 hrs at 5 uM by flow cytometry relative to control; assay type: functional; outline: as §3
Jurkat [6] = experiment: Growth inhibition of human Jurkat cells assessed as decrease in cell count at 50 uM by Trypan blue dye exclusion method; assay type: functional, cell-based

SMILES	Activity (Jurkat [1])	Activity (HeLa)	Activity (MCF7/AZ)	Activity (Jurkat [2]) [%]	viability at 50 µM (Jurkat [3]) [%]	viability at 5 µM (Jurkat [4]) [%]	Activity (Jurkat [5]) [%]	Activity (Jurkat [6])
Cc1ccc(S(=O)(=O)N2C(N)=C(C#N)[C@@H](c3ccccc3)[C@@H]2C(=O)c2ccc(Br)cc2)cc1 (relative stereo)	Active	Active	Active	3	96			
COc1cc([C@@H]2c3cc4c(cc3[C@H](O)[C@H]3COC(=O)[C@H]23)OCO4)cc(OC)c1OC [PODOFILOX]						22	63	
COc1ccc(S(=O)(=O)N2C(N)=C(C#N)[C@@H](c3ccccc3)[C@H]2C(=O)c2ccc(Br)cc2)cc1 (relative stereo)		Active	Active					
COc1ccc(S(=O)(=O)N2C(N)=C(C#N)[C@@H](c3ccccc3)[C@@H]2C(=O)c2ccc(Br)cc2)cc1 (relative stereo)		Active	Active					
Cc1ccc(S(=O)(=O)N2C(N)=C(C#N)[C@@H](c3ccccc3)[C@H]2C(=O)c2ccc(Br)cc2)cc1 (relative stereo)		Active	Active	30	56			Active
